Active and inactive are the calls of the source. The rule behind the calls is not given here.

For assay [1], the target named is T1, Toll-like receptor 9 (Homo sapiens) (UniProt Q9NR96).
T1 sequence (whole entry): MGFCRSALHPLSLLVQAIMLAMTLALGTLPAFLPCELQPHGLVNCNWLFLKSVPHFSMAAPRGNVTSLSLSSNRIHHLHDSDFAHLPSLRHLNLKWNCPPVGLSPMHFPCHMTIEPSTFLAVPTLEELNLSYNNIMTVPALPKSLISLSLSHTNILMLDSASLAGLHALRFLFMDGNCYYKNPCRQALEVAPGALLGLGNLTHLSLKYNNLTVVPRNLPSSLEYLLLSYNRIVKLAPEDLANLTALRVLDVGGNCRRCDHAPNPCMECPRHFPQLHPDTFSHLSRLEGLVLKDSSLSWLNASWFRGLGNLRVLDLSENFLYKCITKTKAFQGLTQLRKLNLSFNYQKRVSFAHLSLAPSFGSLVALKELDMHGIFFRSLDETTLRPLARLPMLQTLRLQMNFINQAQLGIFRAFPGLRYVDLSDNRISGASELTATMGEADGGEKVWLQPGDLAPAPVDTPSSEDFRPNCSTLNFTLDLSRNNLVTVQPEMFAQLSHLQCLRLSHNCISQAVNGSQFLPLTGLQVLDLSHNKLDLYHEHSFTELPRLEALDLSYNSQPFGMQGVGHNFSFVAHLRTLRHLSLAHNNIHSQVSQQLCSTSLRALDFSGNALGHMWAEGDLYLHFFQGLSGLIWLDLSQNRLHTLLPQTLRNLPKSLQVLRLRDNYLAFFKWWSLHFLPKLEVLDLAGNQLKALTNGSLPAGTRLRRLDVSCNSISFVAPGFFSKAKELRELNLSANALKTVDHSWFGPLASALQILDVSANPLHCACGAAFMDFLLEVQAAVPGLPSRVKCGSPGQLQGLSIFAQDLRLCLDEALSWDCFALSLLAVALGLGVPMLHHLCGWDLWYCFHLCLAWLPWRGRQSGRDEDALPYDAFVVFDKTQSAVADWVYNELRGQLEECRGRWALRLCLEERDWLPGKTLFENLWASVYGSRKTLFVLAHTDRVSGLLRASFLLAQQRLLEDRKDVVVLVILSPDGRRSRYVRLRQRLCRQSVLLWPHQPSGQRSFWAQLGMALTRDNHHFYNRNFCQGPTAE
The assay is described as follows: Induction of TLR9-mediated immune stimulation in human PBMC assessed as IL1Ralpha production at 10 ug/ml after 24 hrs by luminex multiplex assay (RVb = 0.12 +/- 0.03 ng/ml).

Assay [2] has as its target T1, Toll-like receptor 9 (Homo sapiens). Put plainly: Induction of TLR9-mediated immune stimulation in human PBMC assessed as MCP1 production at 10 ug/ml after 24 hrs by luminex multiplex assay (RVb = 0.08 +/- 0.02 ng/ml).
For assay [3] the target is unchanged. Put plainly: Induction of TLR9-mediated immune stimulation in human PBMC assessed as IP10 production at 2 ug/ml after 24 hrs by luminex multiplex assay (RVb = 0.00 ng/ml).
Assay [4] shares this target. Put plainly: Induction of TLR9-mediated immune stimulation in human PBMC assessed as IL1Ralpha production at 2 ug/ml after 24 hrs by luminex multiplex assay (RVb = 0.12 +/- 0.03 ng/ml).
For assay [5] the target is unchanged. The assay is described as follows: Induction of TLR9-mediated immune stimulation in human PBMC assessed as IL6 production at 2 ug/ml after 24 hrs by luminex multiplex assay (RVb = 0.01 ng/ml).
In assay [6] the test system is Mus musculus. The assay is described as follows: Immunostimulatory activity in C57BL/6 mouse assessed as increase in serum IL12 level at 1 mg/kg, sc after 2 hrs by ELISA. The assay is classed as functional, organism-based. Also on record: dose 1 mg/kg. A digest of the protocol:
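Female C57BL/6 mice (n=3) received a single subcutaneous agonist dose of 1 mg/kg. Blood was taken by retro-orbital bleeding 2 h later, and serum IL-12 was measured by sandwich ELISA. Values are the mean of three mice ± SD.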
Background: An ELISA detects its analyte on a solid surface through an enzyme-linked reagent.

Assay [7] addresses T1, Toll-like receptor 9 (Homo sapiens). Put plainly: Induction of TLR9-mediated immune stimulation in human PBMC assessed as MCP1 production at 2 ug/ml after 24 hrs by luminex multiplex assay (RVb = 0.08 +/- 0.02 ng/ml).
Assay [8] shares this target. Put plainly: Induction of TLR9-mediated immune stimulation in human PBMC assessed as IL2R production at 2 ug/ml after 24 hrs by luminex multiplex assay (RVb = 0.02 +/- 0.01 ng/ml).
The target is the same in assay [9]. Put plainly: Induction of TLR9-mediated immune stimulation in human PBMC assessed as IL2R production at 10 ug/ml after 24 hrs by luminex multiplex assay (RVb = 0.02 +/- 0.01 ng/ml).
Assay [10] shares this target. Put plainly: Induction of TLR9-mediated immune stimulation in human PBMC assessed as MIP1beta production at 10 ug/ml after 24 hrs by luminex multiplex assay (RVb = 0.03 +/- 0.02 ng/ml).
Assay [11] shares this target. Put plainly: Induction of TLR9-mediated immune stimulation in human PBMC assessed as MIP1alpha production at 2 ug/ml after 24 hrs by luminex multiplex assay (RVb = 0.01 ng/ml).
Assay [12] shares this target. The assay is described as follows: Induction of TLR9-mediated immune stimulation in human PBMC assessed as IL6 production at 10 ug/ml after 24 hrs by luminex multiplex assay (RVb = 0.01 ng/ml).
For assay [13] the target is unchanged. The assay is described as follows: Induction of TLR9-mediated immune stimulation in human PBMC assessed as IL12 production at 10 ug/ml after 24 hrs by luminex multiplex assay (RVb = 0.00 ng/ml).

`Cc1cn([C@H]2C[C@H](OCC(O)COP(=O)(S)O[C@H]3C[C@H](n4cc(C)c(=O)[nH]c4=O)O[C@@H]3COP(=O)(S)O[C@H]3[C@@H](O)[C@H](n4ccc(N)nc4=O)O[C@@H]3COP(=O)(S)O[C@H]3[C@@H](O)[C@H](n4cnc5c(N)ncnc54)O[C@@H]3COP(=O)(S)O[C@H]3[C@@H](O)[C@H](n4cnc5c(N)ncnc54)O[C@@H]3COP(=O)(S)O[C@H]3[C@@H](O)[C@H](n4ccc(N)nc4=O)O[C@@H]3COP(=O)(S)O[C@H]3[C@@H](O)[C@H](n4ccc(N)nc4=O)O[C@@H]3COP(=O)(S)O[C@H]3[C@@H](O)[C@H](n4cnc5c(N)ncnc54)O[C@@H]3COP(=O)(S)O[C@H]3[C@@H](O)[C@H](n4ccc(N)nc4=O)O[C@@H]3COP(=O)(S)O[C@H]3[C@@H](O)[C@H](n4cnc5c(N)ncnc54)O[C@@H]3COP(=O)(S)O[C@H]3[C@@H](O)[C@H](n4ccc(N)nc4=O)O[C@@H]3COP(=O)(S)O[C@H]3[C@@H](O)[C@H](n4cnc5c(N)ncnc54)O[C@@H]3CO)[C@@H](COP(=O)(S)O[C@H]3[C@@H](O)[C@H](n4ccc(N)nc4=O)O[C@@H]3COP(=O)(S)O[C@H]3[C@@H](O)[C@H](n4cnc5c(N)ncnc54)O[C@@H]3COP(=O)(S)O[C@H]3[C@@H](O)[C@H](n4cnc5c(N)ncnc54)O[C@@H]3COP(=O)(S)O[C@H]3[C@@H](O)[C@H](n4ccc(N)nc4=O)O[C@@H]3COP(=O)(S)O[C@H]3[C@@H](O)[C@H](n4ccc(N)nc4=O)O[C@@H]3COP(=O)(S)O[C@H]3[C@@H](O)[C@H](n4cnc5c(N)ncnc54)O[C@@H]3COP(=O)(S)O[C@H]3[C@@H](O)[C@H](n4ccc(N)nc4=O)O[C@@H]3COP(=O)(S)O[C@H]3[C@@H](O)[C@H](n4cnc5c(N)ncnc54)O[C@@H]3COP(=O)(S)O[C@H]3[C@@H](O)[C@H](n4ccc(N)nc4=O)O[C@@H]3COP(=O)(S)O[C@H]3[C@@H](O)[C@H](n4cnc5c(N)ncnc54)O[C@@H]3CO)O2)c(=O)[nH]c1=O` (stereo partly drawn): the Activity in [1] was 33.8 ng/mL; in assay [2] it was 0.37 ng/mL; in assay [3], 0.01 ng/mL; in assay [4], 5.47 ng/mL; in assay [5], 0.02 ng/mL; in assay [7], 0.2 ng/mL. For the same compound, the Activity in assay [8] stood at 0.06 ng/mL; in assay [9], 0.07 ng/mL; in assay [10] it was 0.15 ng/mL; in assay [11], 0.04 ng/mL; in [12], 0.03 ng/mL; in assay [13], 0.05 ng/mL. Further, the outcome in assay [6] was Active.

For the origin of these results see ChEMBL document CHEMBL1157912, “Impact of nature and length of linker incorporated in agonists on toll-like receptor 9-mediated immune responses” (J Med Chem, 2010).
